Target: T1, Aromatase (Homo sapiens, UniProt P11511)
T1 sequence (P11511 whole entry): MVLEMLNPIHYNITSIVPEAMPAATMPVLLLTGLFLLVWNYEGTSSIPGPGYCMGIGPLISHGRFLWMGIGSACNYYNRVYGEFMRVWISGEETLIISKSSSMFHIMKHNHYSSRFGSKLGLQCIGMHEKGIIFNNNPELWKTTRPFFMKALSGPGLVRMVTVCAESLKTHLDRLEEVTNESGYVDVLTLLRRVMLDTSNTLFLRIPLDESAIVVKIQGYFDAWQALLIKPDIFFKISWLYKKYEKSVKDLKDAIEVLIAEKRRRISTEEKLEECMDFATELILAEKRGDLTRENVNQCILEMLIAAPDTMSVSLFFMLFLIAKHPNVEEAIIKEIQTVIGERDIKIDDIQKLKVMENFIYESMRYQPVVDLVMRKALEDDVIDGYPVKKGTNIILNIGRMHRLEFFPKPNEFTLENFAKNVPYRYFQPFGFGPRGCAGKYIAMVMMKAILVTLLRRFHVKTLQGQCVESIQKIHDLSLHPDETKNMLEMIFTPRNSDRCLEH
Assay: Inhibition of CYP450 aromatase activity in SK-BR-3 cells
Summary of the method: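 Tritium water release assay in intact SK-BR-3 cells. Cells were treated 24 h with compound or 0.1% DMSO vehicle, then the medium was changed and cells were given 100 nM [1β-3H]-androstenedione for 3 h. Protein was precipitated with TCA and the medium chloroform- and charcoal-extracted. Released 3H2O was counted and expressed per million cells (DNA assay). IC50 came from nonlinear regression on five concentrations in triplicate.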

Structure (SMILES)	IC50 [µM]
COc1cc([N+](=O)[O-])ccc1NS(C)(=O)=O [N-(2-methoxy-4-nitrophenyl)methanesulfonamide]	> 25
COc1cc([N+](=O)[O-])ccc1N(C)S(C)(=O)=O [N-methyl-N-(2-methoxy-4-nitrophenyl)methanesulfonamide]	> 25
